Not all results are given here.
PGC1a Ac signal = raises PGC1a acetylation signal in U2OS cells; U2OS PGC1a acetylation AlphaScreen, overnight; activation, % at 15.6 µM; actives 0.21% (n = 350,000);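 active = every replicate reaching activation of at least 50%, whatever the mean replicate activation; inconclusive = replicates that disagree or another doubt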;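 note: hits raise the AlphaScreen acetylation signal above neutral controls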
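Incubation: overnight compound treatment, 37 °C. System: U2OS cells transduced with flag-tagged PGC1a and GCN5 acetyltransferase. Detection: AlphaScreen lysate read. Compound: single-point compound dosing.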
Hep G6PC suppr = PGC-1a acetylation activators affecting G6PC expression in hepatocytes | primary mouse hepatocytes, G6PC mRNA qPCR, forskolin | shares compounds with PGC1a Ac signal | G6PC suppression (normalized activity, % of positive control; higher = more suppression), % at 26 µM | AID 743463 | 240 tested, under 10 active;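 active = dose curves showing G6PC suppression whose half-maximal dose is at most twice the top valid dose; inconclusive = flat curves with moderate negative activity, or unreliable fits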;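 note: G6PC expression relative to GAPDH housekeeping gene as delta delta Ct; 0% = median of neutral control wells and 100% = median of positive control wells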
Hep PCK1 suppr = PGC-1a acetylation activator altering hepatocyte PCK1 expression. shares compounds with PGC1a Ac signal. primary mouse hepatocytes, PCK1 mRNA qPCR, forskolin-stimulated. PCK1 expression decrease, unspecified at 26 µM. 230 tested, under 10 active. AID 743465;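 active = compounds lowering PCK1 expression whose fitted half-maximal concentration is at most twice the top tested dose; inconclusive = flat fit with moderate opposite-direction effect, or poor fit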;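 note: values are delta delta Ct of PCK1 relative to GAPDH; higher delta delta Ct means lower PCK1 expression so positive values indicate hits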
PGC1a hep suppr = PGC-1a acetylation activators affecting PGC-1a expression in hepatocytes; shares compounds with PGC1a Ac signal; primary mouse hepatocytes, PGC-1a mRNA qPCR, forskolin; top dose 26 µM; max activity (PGC-1a expression decrease), %; 240 tested, under 10 active; AID 743467;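 active = compound lowering PGC-1a expression with fitted half-maximal concentration at most twice its top tested dose; inconclusive = flat curve with moderate opposite-direction effect, or poor fit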;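 note: 0% = neutral control wells median and 100% = positive control wells median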
Numbers without * were called inactive; i = inactive; ? = inconclusive; [ ] = remark or other dose.

SMILES | PGC1a Ac signal | others
CN(C)CCCNc1cc(-c2ccccc2)nc2cc(-c3cccc(F)c3)nn12 | ? | Hep G6PC suppr=i;Hep PCK1 suppr=?;PGC1a hep suppr=?
CCOc1cc(C)c(S(=O)(=O)N2CCCC2)cc1C | 61.4*
C[C@@H]1CCCCO[C@H](CN(C)Cc2ccc(C(F)(F)F)cc2)[C@H](C)CN([C@H](C)CO)C(=O)c2cc(NC(=O)Cc3ccccc3)ccc2O1 | -41.8
c1ccc(-c2c(-c3ccccc3)n(Cc3ccco3)c3ncnc(NCCCn4ccnc4)c23)cc1 | 125.5* | Hep G6PC suppr=266.6[8 µM];Hep PCK1 suppr=216;PGC1a hep suppr=88.3
COC(=O)CSc1nc(-c2ccccc2)cc(-c2ccco2)c1C#N | 67.1* | Hep G6PC suppr=-3.6;Hep PCK1 suppr=-9.53;PGC1a hep suppr=51.3
CCOC(=O)C1CCN(C(=O)CSc2ccc(Br)cc2)CC1 | -40.2
N#Cc1c(-c2ccccc2)c(-c2ccccc2)nn(CC(=O)NNC(=O)Nc2ccc(Cl)cc2)c1=O | -40.0
Nc1ncnc(NCc2ccc(F)cc2)c1[N+](=O)[O-] | -49.7
NC(=O)C1CCCCc2c1[nH]c1ccc(Cl)cc21 (stereo not given) | 663.8*
CC1CN(S(=O)(=O)c2ccc(C(=O)NCCCn3ccnc3)cc2)CC(C)O1 (stereo not given) | 411.4*
CN=C1c2cc3cc(OC)ccc3n2CCN1Cc1ccccc1 | 83.3*
O=C(OCc1nc2ccsc2c(=O)[nH]1)c1cccc(S(=O)(=O)N2CCOCC2)c1 | -41.7
CC(C)Oc1ccc2nnnn2n1 | -49.0
CNC[C@@H]1OCCCC[C@H](C)Oc2ccc(NS(=O)(=O)c3cccs3)cc2C(=O)N([C@H](C)CO)C[C@@H]1C | -58.7
COC(=O)c1cccc2c1-c1ccccc1/C2=N/O | -75.4
Cc1ccc(NC(=O)CC2=NC(=O)C(CC(=O)Nc3ccccc3F)S2)cc1 (stereo not given) | -49.7
O=C(NCCN1CCOCC1)c1ccc(=O)oc1 | 52.4*
NC(=O)COC(=O)CC(NC(N)=O)c1ccc(Cl)cc1 (stereo not given) | -106.6
Cc1cc(C)c(C#N)c(SCC(=O)Nc2nnc(-c3ccccc3)s2)n1 | -44.9
CCOC(=O)N(O)c1ccc(C=Cc2ccccc2)cc1 | -49.4
COc1ccc(NC(=O)N(C)C[C@H]2OCc3ccccc3-c3c(n(C)c4ccccc34)C(=O)N([C@@H](C)CO)C[C@H]2C)c(OC)c1 | 84.6* | Hep G6PC suppr=10.7[9 µM];Hep PCK1 suppr=47.5;PGC1a hep suppr=80.3
CCCCCCC[C@@H](C/C=C/CCC(=O)O)OC | -45.2
Cc1c(NC(=O)c2ccccc2NS(=O)(=O)c2ccc(Br)cc2)c(=O)n(-c2ccccc2)n1C | -42.1
Cc1cccc(-c2nsc(SCC(=O)N3CCCC3)n2)c1 | -95.5
CCCCCCCCCSc1n[nH]c(N)n1 | -25.4
SMILES | PGC1a Ac signal | others
CC(C)(C)C(=O)/C(=C\c1cccc([N+](=O)[O-])c1)n1cncn1 | -96.0
c1ccc(-c2cc(-c3ccccc3)n3ncnc3n2)cc1 | -44.8
O=C(NCc1cccs1)c1ccc(Cl)c(S(=O)(=O)N2CCCC2)c1 | ? | Hep G6PC suppr=128.8;PGC1a hep suppr=?
C[C@H]1CN([C@@H](C)CO)C(=O)c2cccc(NS(=O)(=O)c3ccc(F)cc3)c2O[C@H]1CN(C)Cc1ccc(C(F)(F)F)cc1 | -55.0 | Hep G6PC suppr=23.2;Hep PCK1 suppr=36.6;PGC1a hep suppr=89.2
O=S(=O)(c1ccc(NC(=S)NCc2cccnc2)cc1)N1CCCCC1 | 89.2*
CN(C)c1nc(SCCOC(=O)COc2ccc(Cl)cc2Cl)nc(N(C)C)n1 | -51.6
CCC(=O)N[C@H]1CC[C@H](CCNC(=O)Nc2ccc(C(F)(F)F)cc2)O[C@H]1CO | -60.3
NC(=O)NC(=O)Nc1ccccc1Cl | -54.3
Cc1ccc(Nc2nnc(C)c3ccccc23)c(C)c1 | ? | Hep G6PC suppr=-19.7;Hep PCK1 suppr=-28.7;PGC1a hep suppr=88.4
Oc1ccc(-c2nnc(-c3ccc(O)cc3)nn2)cc1 | 74.4*
O=S(=O)(c1ccc(Cl)cc1)N1[C@@H]2CNC[C@H]1C2c1ccc(-c2cccc(F)c2)cc1 (stereo not given in full) | 80.4* | Hep G6PC suppr=10.0;Hep PCK1 suppr=47.2;PGC1a hep suppr=110.3
COc1ccc(NC(=O)C/C(C)=N/NC(=O)C(=O)NC(C)C)c(OC)c1 | -48.3
O=C1C2C3CCC(C3)C2C(=O)N1CNc1ccc(F)cc1 (stereo not given) | -46.6
Cn1nnnc1SCC(=O)NCc1cccc(C(=O)O)c1 | -40.8
Cc1ccccc1Oc1cc(-n2ncc(Cl)c(Cl)c2=O)ncn1 | -69.3
COCCCn1[nH]c2c3c(ccc2c1=O)C(=O)c1ccccc1C3=O | -45.5
Fc1cccc(CN2C[C@@H]3N[C@H](C2)[C@@H]3c2ccc(-c3cccc(F)c3)cc2)c1 | -99.2
COc1cccc(N(C(=O)CCl)C(C(=O)NCCc2ccccc2)c2cccs2)c1 (stereo not given) | -29.3
NC(=O)c1sc2nc3c(c(-c4cccs4)c2c1N)CCCCC3 | -43.6
COc1ccccc1-c1ccc([C@@H]2[C@@H](CO)N(C(C)=O)C23CN(C(C)=O)C3)cc1 | -55.0
CCCCn1c(SCC(=O)NCc2ccc3c(c2)OCO3)nnc1C(CC)N(C)C (stereo not given) | -43.7
CC1OC2CC(=O)OC2C2=C1C(=O)c1c(O)cccc1C2=O (stereo not given) | -78.4
CCOc1cc(/C=C2\CN(C)C/C(=C\c3ccc(O)c(OCC)c3)C2=O)ccc1O | -53.2
COc1cc(NC(=O)c2cccs2)c(OC)cc1NC(=O)CCC(=O)Nc1ccc2ncccc2c1 | 366.0* | Hep G6PC suppr=188.8;Hep PCK1 suppr=?;PGC1a hep suppr=?
O=C(NNS(=O)(=O)c1ccc(F)cc1)c1ccc(S(=O)(=O)N2CCCCC2)cc1 | -41.4
SMILES | PGC1a Ac signal | others
CCO[C@H]1OC(C(=O)N2CCCCCCC2)=C[C@@H](C2CCCCC2)[C@@H]1CCCO | 83.5* | Hep G6PC suppr=-1.5;Hep PCK1 suppr=62.5;PGC1a hep suppr=50.8
COc1ccc(C(c2nnnn2C2CCCC2)N2CCC(C)CC2)c(OC)c1 (stereo not given) | 100.2* | Hep G6PC suppr=99.7;Hep PCK1 suppr=137;PGC1a hep suppr=133.9
CC1CC(NS(=O)(=O)c2cccs2)CC(C)(C)C1 (stereo not given) | 264.8* | Hep G6PC suppr=98.8;Hep PCK1 suppr=69.4;PGC1a hep suppr=156.9
CCn1nc(C)c(CN2CCc3c([nH]c4ccccc34)C2C(C)(C)C)c1C (stereo not given) | 150.0* | Hep G6PC suppr=-23.9;Hep PCK1 suppr=?;PGC1a hep suppr=50.8
Cc1noc(/C=C/N(C)C)c1S(=O)(=O)N(C)CC(=O)NC1CCCCC1 | -43.2
COc1ccc(C(=O)N/N=C(/C)c2cccc(NC(=O)c3ccccc3F)c2)cc1 | -50.6
O=C(Nc1ccc(C(F)(F)F)cc1)N1C[C@@H]2N[C@H](C1)C2c1ccc(/C=C/c2ccccc2)cc1 (stereo not given in full) | -73.5
C[C@H](CO)N1C[C@H](C)[C@H](CN(C)Cc2ccc(Oc3ccccc3)cc2)Oc2c(NC(=O)Nc3ccc4c(c3)OCO4)cccc2C1=O | -40.1

High-throughput results from PubChem BioAssay.
